Test results reported in ChEMBL document CHEMBL6127097, “Structure-Guided Discovery of cis-Hexahydro-pyrido-oxazinones as Reversible, Drug-like Monoacylglycerol Lipase Inhibitors” (J Med Chem, 2024).
The source made the active and inactive calls.

How the values were obtained:
[1] = Free fraction in human plasma incubated for 5 hrs by equilibrium dialysis based LC-MS/MS analysis; assay type: ADME, cell-free
How it was run: (§1)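 Equilibrium dialysis across a 12–14 kDa cutoff membrane in a Teflon 96-well device. Pooled frozen plasma is adjusted to pH 7.4 and spiked at 1000 nM initial total, against Soerensen buffer pH 7.4. Incubation is 5 h at 37 °C, 5% CO2, with diazepam control in each well. %fu = 100 × buffer/matrix concentration after dialysis; recovery accepted at 80–120%.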

[2] = Effective permeability of compound at pH 7.4 at 20 uM incubated for 18 hrs by LCMS analysis; assay type: ADME; conditions: not told, read-out: Peff
How it was run: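 PAMPA passive permeability. Donor holds 20 µM sample in 50 mM phosphate-buffered saline pH 7.4, at most 5% DMSO, in triplicate. The lipid/oil/lipid trilayer-impregnated hydrophobic filter sandwich is left unshaken 18 h at 21 °C. Reference, donor and acceptor solutions are analysed by LCMS to give P_eff.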

Monoglyceride lipase [3] = target: T1, Monoglyceride lipase (Homo sapiens, UniProt Q99685); assay: Binding affinity to human MAGL assessed as equilibrium dissociation constant by SPR analysis
T1 sequence (Q99685 whole entry): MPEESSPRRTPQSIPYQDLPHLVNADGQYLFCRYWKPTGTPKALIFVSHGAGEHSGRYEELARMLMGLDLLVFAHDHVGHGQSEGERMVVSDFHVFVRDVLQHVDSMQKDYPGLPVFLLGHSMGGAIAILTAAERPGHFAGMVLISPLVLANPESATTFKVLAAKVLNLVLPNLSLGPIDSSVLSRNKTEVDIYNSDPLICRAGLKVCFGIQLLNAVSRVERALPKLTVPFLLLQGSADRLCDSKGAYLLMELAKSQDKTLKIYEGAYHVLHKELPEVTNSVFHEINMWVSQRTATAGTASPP
How it was run: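 Human or rat MAGL was immobilized by amine coupling without ethanolamine quenching. Runs were done at 18 °C in 10 mM HEPES, 150 mM NaCl, 0.05% P20, 50 µM EDTA, pH 7.4, with 1% DMSO. Single-cycle kinetics used five concentrations, top 1 µM in 2-fold steps, at 30 µL/min, giving kon, koff and Kd.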

[4] = Clearance in rat hepatocytes assessed per 10 million cells; assay type: ADME, cell-based, Hepatocyte
[5] = Plasma protein binding in mouse assessed as fraction unbound by equilibrium dialysis based LC-MS/MS method; assay type: ADME, cell-free; how it was run: as §1
[6] = Plasma protein binding in rat assessed as fraction unbound by equilibrium dialysis based LC-MS/MS method; assay type: ADME, cell-free
mouse P-gp = assay: Apparent permeability across apical to basolateral side in pig LLC-PK1 cells expressing mouse P-gp; assay type: ADME, cell-based, Sus scrofa
How it was run: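 LLC-PK1 porcine kidney cells transfected with human or mouse P-gp were grown as polarized monolayers on filter membranes. Compound was dosed to the apical side and receiver appearance followed over 3 h at 37 °C. A→B Papp was measured with the P-gp inhibitor zosuquidar present at 1 µM.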

[7] = Tmax in Wistar rat at 10 mg/kg, ip measured […] by LC-MS/MS analysis; assay type: ADME, organism-based; conditions: in vivo
How it was run: (§2)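 Male Wistar rats, single dose. i.v. in NMP/0.9% NaCl 30:70; p.o. and i.p. in NMP/HPMC/diisooctyl sulfosuccinate 10:90; 3 per i.v./p.o. group, 6 i.p. K2EDTA plasma sampled 0.083–7 h, plus 24 h for i.v./p.o.; brain and CSF at 1, 2, 7 h (i.p. only). LC-MS/MS, noncompartmental analysis.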

[8] = Ratio of drug concentration in Wistar rat CSF to plasma at 10 mg/kg, ip measured upto 7 hrs by LC-MS/MS analysis; assay type: ADME, organism-based; how it was run: as §2
CYP2D6 = CYP2D6 (Homo sapiens, UniProt P10635); assay: Inhibition of CYP2D6 (unknown origin) at 10 uM relative to control; assay type: ADME
Chain of CYP2D6 (P10635 whole entry): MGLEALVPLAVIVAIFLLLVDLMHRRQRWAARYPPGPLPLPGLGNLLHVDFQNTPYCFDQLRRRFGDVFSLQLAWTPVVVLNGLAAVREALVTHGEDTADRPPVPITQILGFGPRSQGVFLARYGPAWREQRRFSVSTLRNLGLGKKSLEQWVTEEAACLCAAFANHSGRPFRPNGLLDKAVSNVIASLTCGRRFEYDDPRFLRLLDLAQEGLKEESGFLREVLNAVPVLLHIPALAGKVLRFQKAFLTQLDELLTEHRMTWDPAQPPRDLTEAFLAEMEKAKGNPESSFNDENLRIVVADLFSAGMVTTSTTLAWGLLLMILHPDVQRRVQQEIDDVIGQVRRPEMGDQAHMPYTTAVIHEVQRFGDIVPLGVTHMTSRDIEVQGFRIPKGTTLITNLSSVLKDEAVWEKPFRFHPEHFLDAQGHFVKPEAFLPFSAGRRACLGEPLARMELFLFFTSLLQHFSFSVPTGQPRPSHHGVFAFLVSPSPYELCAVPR

[9] = Genotoxicity in Salmonella typhimurium by Ames test; assay type: toxicity; conditions: salmonella enterica subsp. enterica serovar typhimurium
[10] = Drug concentration in mouse CSF at 30 mg/kg, ip measured after 2 hrs; assay type: ADME, organism-based, Cerebrospinal fluid; conditions: read-out: Ct
[11] = Drug concentration in mouse CSF at 30 mg/kg, ip measured after 8 hrs; assay type: ADME, organism-based, Cerebrospinal fluid; conditions: read-out: Ct
[12] = Drug concentration in mouse CSF at 30 mg/kg, ip measured after 24 hrs; assay type: ADME, organism-based, Cerebrospinal fluid; conditions: read-out: Ct
Monoglyceride lipase [13] = target: T2, Monoglyceride lipase (Rattus norvegicus, UniProt Q8R431); assay: Inhibition of rat MAGL using native substrate by Rapidfire MS assay
T2 sequence (Q8R431 whole entry): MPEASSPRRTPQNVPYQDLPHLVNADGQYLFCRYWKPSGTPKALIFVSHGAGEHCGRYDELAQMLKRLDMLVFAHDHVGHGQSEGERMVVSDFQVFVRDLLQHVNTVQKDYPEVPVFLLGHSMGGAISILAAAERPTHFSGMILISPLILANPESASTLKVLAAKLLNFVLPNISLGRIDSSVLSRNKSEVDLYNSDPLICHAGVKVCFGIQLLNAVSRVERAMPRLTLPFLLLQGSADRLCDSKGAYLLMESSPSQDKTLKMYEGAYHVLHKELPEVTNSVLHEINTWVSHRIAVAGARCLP

[14] = target: T3, Lysophosphatidylserine lipase ABHD12 (Mus musculus) (UniProt Q99LR1); assay: Inhibition of ABHD12 in mouse brain lysates at 10 uM by ABPP assay; assay type: subcellular
T3 sequence (whole entry): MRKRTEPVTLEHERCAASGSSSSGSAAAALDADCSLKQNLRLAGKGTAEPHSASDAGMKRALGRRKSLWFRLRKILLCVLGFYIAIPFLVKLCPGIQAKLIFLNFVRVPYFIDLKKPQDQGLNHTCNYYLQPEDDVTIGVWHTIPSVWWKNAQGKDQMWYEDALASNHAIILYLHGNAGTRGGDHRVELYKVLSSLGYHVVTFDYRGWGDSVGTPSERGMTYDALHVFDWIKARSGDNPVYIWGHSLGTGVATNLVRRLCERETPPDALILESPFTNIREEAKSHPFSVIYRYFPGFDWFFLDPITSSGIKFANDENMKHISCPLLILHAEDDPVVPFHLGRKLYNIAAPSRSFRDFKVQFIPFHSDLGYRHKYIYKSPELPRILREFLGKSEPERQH
How it was run: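 Gel-based activity-based protein profiling of hydrolases, with the inhibitor at 10 µM.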

LLC-PK1 = assay: Substrate activity at mouse P-gp expressed in LLC-PK1 cells assessed as efflux ratio incubated for 3 hrs; assay type: cell-based
How it was run: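 LLC-PK1 porcine kidney cells transfected with human or mouse P-gp, grown as polarized monolayers on filter plates. Compound is dosed apically or basolaterally and transport followed 3 h at 37 °C. Efflux ratio comes from unidirectional Papp; 1 µM zosuquidar defines permeability without P-gp.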

Mus musculus = assay: Antiinflammatory activity in LPS-induced CD-1 mouse neuroinflammation model assessed as decrease in brain IL-1beta mRNA expression at 30 mg/kg, ip measured after 6 hrs by qRT-PCR analysis; assay type: functional, organism-based
How it was run: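 CD-1 mice received NaCl + vehicle, LPS (5 mg/kg) + vehicle, or LPS + inhibitor at 30 mg/kg i.p. The vehicle was NaCl/DMSO/Tween 80, 80/10/10. Mice were killed 6 h after compound dosing. LCN2 and IL1b mRNA in cortical brain lysates were quantified by droplet digital qRT-PCR.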

| fraction unbound at 5 h [1] | Papp at 18 h, 20 µM [2] | Kd (Monoglyceride lipase [3]) | hepatocyte CLint [4] | fraction unbound [5] | fraction unbound [6] | Papp A→B (mouse P-gp) | Tmax [7] | Kp at 7 h [8] | inhibition at 10 µM (CYP2D6) | concentration at 2 h [10] | concentration at 8 h [11] | concentration at 24 h [12] | IC50 (Monoglyceride lipase [13]) | inhibition [14] | SMILES | Activity [9] | Ratio (LLC-PK1) | Activity (Mus musculus) |
| --- | --- | --- | --- | --- | --- | --- | --- | --- | --- | --- | --- | --- | --- | --- | --- | --- | --- | --- |
| 0.043 | 12.8 ×10⁻⁶ cm/s | 45 nM | 4 µL/min/10^7 cells | 0.047 | 0.032 | 24.4 ×10⁻⁶ cm/s | 15 min | 0.017 | -12% | 689 nM | 346 nM | 2 nM | 71 nM |  | O=C1CO[C@H]2CCN(C(=O)N3CCC(Cc4ccc(C(F)(F)F)cc4)CC3)C[C@H]2N1 [listing 1 of 2 here] | Non-Toxic |  |  |
|  |  |  |  |  |  |  |  |  |  |  |  |  |  | inactive | O=C1CO[C@H]2CCN(C(=O)N3CCC(Cc4ccc(C(F)(F)F)cc4)CC3)C[C@H]2N1 [listing 2 of 2 here] |  | 4 | Active |
